# Screening results from PubChem.
# An excerpt weighted towards active compounds, which were near 3.3% of everything screened.
# DENV2 CPE rescue – DENV2-induced cell death inhibition; DENV2-infected cells, cytopathic effect rescue, plate reader; 350,000 tested, 1.7% active; CPE inhibition, % at 9.99 µM; in the data active means CPE inhibition above about 20%, passing the limit was not always enough; inconclusive means no clear call, values can overlap the other calls; tested in BHK-21 cells;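 further: 0% = median of neutral control wells and 100% = median of positive control wells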
# XiGFP reactiv – activators of X-chromosome reactivation in mouse fibroblasts; AID 743238; 360,000 tested, 0.055% active; XiGFP mouse fibroblasts, % GFP-positive cells imaging, 3 d; cells co-treated with 5-aza-dC sensitizer; scaled so ellipticine positive control = 100%; activation, % at 7.58 µM;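 active means mean normalized replicate activation at least 10% and every replicate at or above 10%; inconclusive means only one of the two criteria met; inactive means mean below 10% and not all replicates reach 10%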;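 further: 0% = median of on-plate neutral control wells and 100% = ellipticine 6 µM median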
#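 Assay system: SV40-immortalized XiGFP fibroblast cells, line 68-5-11; buffer or medium: DMEM plus 5-aza-dC sensitizer; compound: one concentration, pinned; timing: compounds 3 days, fix/stain 15 min at room temperature; benchmarks: positive control ellipticine, 6 µM final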
# E-sel inducer – E-selectin induction on HUVECs; HUVEC E-selectin immunofluorescence imaging; normalized: neutral wells 0, TNF-alpha wells 100; activation, % at 7.58 µM; 260,000 tested, 0.37% active; AID 686992;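 active means mean E-selectin-positive cell signal at least 10% of the positive control, reached in at least 60% of replicates, without over 20% cell loss; inconclusive means no rule given, readout overlaps actives, possibly toxicity-flagged; inactive means the rest, including those meeting only one limit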
#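 Read-out basis: % PE-positive cells; Test system: HUVEC primary endothelial cells; Technique: immunofluorescence imaging; Dosing: single-point compound dose.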
# Statin myotox sup – suppressors of simvastatin-induced myotoxicity in C2C12 myotubes. ATP luminescence, 48 h; scaled: DMSO 0, geranylgeraniol control 100. AID 602340. rescue of ATP level, % at 7.49 µM. 330,000 tested, 0.78% active;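 active means mean ATP rescue above about 67%, or every replicate alone reaching that limit, limit read from the data, passing the limit was not always enough; inconclusive means no clear call, values can overlap the other calls; inactive means mean under the limit and some replicate under it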;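 further: myotubes were challenged with 10 µM simvastatin during compound exposure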
# FGF22 binding – FGF22 (human) thermal shift binding | recombinant FGF22 thermal shift, SYPRO orange fluorescence; percent of sucrose octasulfate shift, DMSO zero | AID 651658 | 340,000 tested, 1.5% active | Q9HCT0 | activity (Tm shift, normalised), % at 9.99 µM;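 active means mean Tm shift, scaled 0 neutral to 100 positive control, at about 1.3% or above, every replicate too, limit read from the data; inconclusive means no clear call, values can overlap the other calls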
# Target sequence (Q9HCT0 whole entry, looked up): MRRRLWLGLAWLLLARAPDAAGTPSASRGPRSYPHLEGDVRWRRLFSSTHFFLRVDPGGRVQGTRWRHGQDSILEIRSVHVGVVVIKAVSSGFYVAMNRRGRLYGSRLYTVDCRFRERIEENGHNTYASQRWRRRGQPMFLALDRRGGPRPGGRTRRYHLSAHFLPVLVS
# PglD inh – inhibitors of Campylobacter jejuni PglD acetyltransferase | purified PglD enzyme, DTNB colorimetric CoA detection | inhibition, % at 12.5 µM | 360,000 tested, 0.098% active | AID 602405; in the data active means inhibition above about 16%, passing the limit was not always enough; inconclusive means no clear call, values can overlap the other calls
# * marks the source's active call; other numbers are inactive results; u = inconclusive; x = no result given; ! = a repeat was not active.
SMILES,DENV2 CPE rescue,XiGFP reactiv,E-sel inducer,Statin myotox sup,FGF22 binding,PglD inh
CCCNC(=O)Nc1ccc2c(c1)OC[C@@H](C)N(C)C[C@@H](C)[C@H](OC)CN(C)C2=O,-9,0,0,6,0,7
N#C[C@@H]1[C@@H](c2ccccc2C2=CCCC2)[C@H](CO)N1C(=O)Cc1ccncc1,29*,0,0,x,0,x
COc1ccc(S(=O)(=O)NNC(=O)C2CC(c3cccnc3)=NO2)cc1 (stereo not given),-3,0,x,10,44*,x
Cn1cnc(S(=O)(=O)N2CC[C@@H]3[C@H](CO)Nc4ccc(C#Cc5ccc(F)cc5)cc4[C@@H]32)c1,27*,0,0,-48,-1,-5
CCCNC(=O)N[C@H]1CC[C@@H](CCn2cc(-c3cccc(F)c3)nn2)O[C@H]1CO,56*,0,1,1,0,5
C[C@@H]1CN([C@@H](C)CO)S(=O)(=O)c2ccc(-c3ccccc3)cc2O[C@H]1CN(C)CC1CCCC1,39*,-1,2,-38,0,0
Cc1ccc(S(=O)(=O)Nc2ccc3c(c2)C(=O)N([C@H](C)CO)C[C@H](C)[C@@H](CN(C)C(=O)C2CCCCC2)OCCCC[C@@H](C)O3)cc1,-5,0,0,x,x,0
O=C(c1ccccc1F)N1C[C@@H]2[C@H](c3ccccc31)[C@@H](CO)N2C(=O)Nc1ccccc1,18,0,0,-12,0,0
C[C@@H]1CN([C@H](C)CO)C(=O)c2cc(NC(=O)C3CCCCC3)ccc2O[C@H]1CN(C)Cc1ccc2c(c1)OCO2,10,0,0,21,0,-4
O=C(C[C@H]1CC[C@@H](NC(=O)C2CC2)[C@H](CO)O1)NC1CCC1,11,0,0,6,0,-5
CCCNC(=O)Nc1ccc2c(c1)C(=O)N(C)C[C@H](OC)[C@@H](C)CN(Cc1cccnc1)[C@H](C)CO2,-4,0,3,1,0,6
C[C@@H]1CN([C@@H](C)CO)C(=O)c2cc(NC(=O)Nc3ccc(C(F)(F)F)cc3)ccc2O[C@H]1CN(C)S(=O)(=O)c1ccccc1,3,0,79*,-74,1,x
CN1C(=O)c2cc(NC(=O)c3cccs3)ccc2OC[C@H]2O[C@@H](CC(=O)NCCN3CCCCC3)CC[C@H]21,4,0,0,-42,-1,2
O=C(CSc1nnc(-c2ccco2)o1)N1CCN(c2ccccc2)CC1,2,0,12,x,43*,x
C[C@@H]1CCCCO[C@H](CN(C)C(=O)C2CCCCC2)[C@@H](C)CN([C@H](C)CO)C(=O)c2cc(NC(=O)Nc3cccc4ccccc34)ccc2O1,-3,0,1,x,1.3*,-2
Cc1sc(NC(=O)c2ccco2)c(CN2CCN(c3ccc(F)cc3)CC2)c1C,x,x,x,0,x,-4
CCc1nc2c(OCc3cccc(Cl)c3)cccn2c1N(C)C(=O)c1ccncc1,12,0,0,-9,1,-1
O=C(N[C@H]1CC[C@H](CCNS(=O)(=O)c2ccc(F)cc2)O[C@@H]1CO)C1CCCC1,32*,0,-1,0,0,1
O=S(=O)(c1cccc2nsnc12)N1CCOCC1,x,x,x,114*,x,-1
COCC#Cc1ccc([C@@H]2[C@@H](CO)N3CCCCN(C(=O)COC)C[C@H]23)cc1,34*,0,0,x,0,2
CCCC#Cc1ccc([C@H]2[C@@H](CO)N3C(=O)CN(C(=O)NC4CCCC4)C[C@@H]23)cc1,31*,0,0,x,x,x
CC(C)NC(=O)Nc1ccc2c(c1)C(=O)N([C@H](C)CO)C[C@@H](C)[C@H](CN(C)CC1CC1)OCCCC[C@H](C)O2,-4,-1,0,-2,0,-4
N#Cc1ccc(-c2ccc([C@H]3[C@H]4CN(S(=O)(=O)c5ccccc5)CCCCN4[C@H]3CO)cc2)cc1,0,0,-1,x,0,5
CO[C@H]1CN(C)C(=O)c2cc(NC(C)=O)ccc2OC[C@H](C)N(Cc2nccs2)C[C@@H]1C,32*,0,0,7,-1,4
Cc1ccccc1-n1c(=S)[nH]c2nc3c(cc2c1=O)COC(C)(C)C3,-6,0,0,-8,0,x
SMILES,DENV2 CPE rescue,XiGFP reactiv,E-sel inducer,Statin myotox sup,FGF22 binding,PglD inh
C[C@@H]1CN([C@@H](C)CO)C(=O)c2cc(C3=CCCC3)cnc2O[C@@H]1CN(C)C(=O)c1ccccn1,-2,0,0,-7,0,4
Nc1nc(-c2ccccc2)c(CCCOc2ccc(NC(=O)CBr)cc2)c(=O)[nH]1,24*,0,x,7,0,-2
O=C(Nc1cccc(F)c1)N1CC(=O)N2[C@H](CO)[C@H](c3ccc(-c4cccc(F)c4)cc3)[C@@H]2C1,3,0,0,x,x,x
O=C(C[C@H]1CC[C@@H]2[C@H](COC[C@H](O)CN2C(=O)Cc2ccccc2)O1)NC1CCCC1,88*,1,0,0,0,2
Cc1noc(C)c1NC(=O)N(C)C[C@H]1Oc2c(NC(=O)c3ccc(-c4nccs4)cc3)cccc2C(=O)N([C@H](C)CO)C[C@H]1C,9,-1,x,13,0,1
COc1ccc(CCN2C(=O)CS/C2=N\NC(=O)c2cccs2)cc1OC,-3,0,x,x,44*,x
CN(C)C(=O)C[C@@H]1CC[C@@H](NC(=O)C2CC2)[C@@H](CO)O1,-2,0,2,3,0,9
CC1=CCC[C@@H]2[C@@](C)(CC/C(C)=C/C(=O)O)[C@H](C)CC[C@@]12C,25*,0,x,19,-1,6
O=c1[nH]nnc2c1sc1nc(N3CCOCC3)c3c(c12)CCCC3,-5,0,x,x,0,-1
C[C@H](CO)N1C[C@H](C)[C@H](CN(C)S(=O)(=O)c2ccc(Cl)cc2)Oc2ccc(NC(=O)Cc3ccccc3)cc2C1=O,11,0,36*,-25,0,-2
C[C@H](CO)N1C[C@H](C)[C@@H](CN(C)S(=O)(=O)CC(F)(F)F)OCc2ccccc2-c2ccccc2C1=O,-1,x,x,-17,0,-4
O=C(Nc1nnc(C2CC2)s1)c1cc(-c2ccccc2)nn1-c1ccccc1,x,x,x,78*,x,0
